# Columns and labels:
# Format in all cases: functional
# Escherichia coli [1] = test: Antimicrobial activity against Escherichia coli DH5[alpha] transformed with pAC-ges1 plasmid encoding Beta-lactamase GES-1 E104, G170 mutant by Etest method
# Escherichia coli [2] = test: Antimicrobial activity against Escherichia coli DH5[alpha] transformed with pAC-ges1 plasmid encoding Beta-lactamase GES-5 E104, S170 mutant in presence of at 4 ug/ml Tazobactam by Etest method
# Summary of the method: (§1)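 E. coli DH5α host, either untransformed or carrying pACYC184-based clones of the GES variant genes; the source gene came from integron plasmid pBC-ges1. MICs were read by Etest following the manufacturer's recommendations, with the inhibitor held at a fixed 4 μg/ml.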
# Escherichia coli [3] = test: Antimicrobial activity against Escherichia coli DH5[alpha] by Etest method
# Escherichia coli [4] = test: Antimicrobial activity against Escherichia coli DH5[alpha] transformed with pAC-ges1 plasmid encoding Beta-lactamase GES-6 K104, S170 mutant in presence of at 4 ug/ml Tazobactam by Etest method; summary of the method: as §1
# Escherichia coli [5] = test: Antimicrobial activity against Escherichia coli DH5[alpha] transformed with pAC-ges1 plasmid encoding Beta-lactamase GES-13 K104, N170 mutant in presence of at 4 ug/ml Tazobactam by Etest method; summary of the method: as §1
# Escherichia coli [6] = test: Antimicrobial activity against Escherichia coli DH5[alpha] transformed with pAC-ges1 plasmid encoding Beta-lactamase GES-1 E104, G170 mutant in presence of at 4 ug/ml Tazobactam by Etest method; summary of the method: as §1
# Escherichia coli [7] = test: Antimicrobial activity against Escherichia coli DH5[alpha] in presence of at 4 ug/ml Tazobactam by Etest method; summary of the method: as §1
# Escherichia coli [8] = test: Antimicrobial activity against Escherichia coli DH5[alpha] transformed with pAC-ges1 plasmid encoding Beta-lactamase GES-5 E104, S170 mutant by Etest method
# Escherichia coli [9] = test: Antimicrobial activity against Escherichia coli DH5[alpha] transformed with pAC-ges1 plasmid encoding Beta-lactamase GES-13 K104, N170 mutant by Etest method
# Escherichia coli [10] = test: Antimicrobial activity against Escherichia coli DH5[alpha] transformed with pAC-ges1 plasmid encoding Beta-lactamase GES-2 E104, N170 mutant by Etest method
# Escherichia coli [11] = test: Antimicrobial activity against Escherichia coli DH5[alpha] transformed with pAC-ges1 plasmid encoding Beta-lactamase GES-7 K104, G170 mutant by Etest method
# Escherichia coli [12] = test: Antimicrobial activity against Escherichia coli DH5[alpha] transformed with pAC-ges1 plasmid encoding Beta-lactamase GES-7 K104, G170 mutant in presence of at 4 ug/ml Tazobactam by Etest method; summary of the method: as §1
# Escherichia coli [13] = test: Antimicrobial activity against Escherichia coli DH5[alpha] transformed with pAC-ges1 plasmid encoding Beta-lactamase GES-6 K104, S170 mutant by Etest method
# Escherichia coli [14] = test: Antimicrobial activity against Escherichia coli DH5[alpha] transformed with pAC-ges1 plasmid encoding Beta-lactamase GES-2 E104, N170 mutant in presence of at 4 ug/ml Tazobactam by Etest method; summary of the method: as §1
compound,measurement,setting,value
CCN1CCN(C(=O)N[C@@H](C(=O)N[C@@H]2C(=O)N3[C@@H]2SC(C)(C)[C@@H]3C(=O)O)c2ccccc2)C(=O)C1=O [PIPERACILLIN],MIC,Escherichia coli [1],8 µg/mL
same,MIC,Escherichia coli [2],2 µg/mL
same,MIC,Escherichia coli [3],4 µg/mL
same,MIC,Escherichia coli [4],2 µg/mL
same,MIC,Escherichia coli [5],1 µg/mL
same,MIC,Escherichia coli [6],1 µg/mL
same,MIC,Escherichia coli [7],1 µg/mL
same,MIC,Escherichia coli [8],8 µg/mL
same,MIC,Escherichia coli [9],8 µg/mL
same,MIC,Escherichia coli [10],4 µg/mL
same,MIC,Escherichia coli [11],12 µg/mL
same,MIC,Escherichia coli [12],1 µg/mL
same,MIC,Escherichia coli [13],12 µg/mL
same,MIC,Escherichia coli [14],1 µg/mL

# Source: ChEMBL document CHEMBL1687781, “Comparative biochemical and computational study of the role of naturally occurring mutations at Ambler positions 104 and 170 in GES β-lactamases” (Antimicrob Agents Chemother, 2010)
